Reference: PubChem BioAssay AID504829 (Southern Research Specialized Biocontainment Screening …, 2011)

Tested on: HEp-2 RSV CPE, time of addition, CellTiter-Glo viability
Assay: protection from RSV CPE by addition time, mechanism study for RSV inhibitor project, cell-based, time of addition, HEp-2 (AID 504829)
Details: at 25 µM, stronger effect = higher value
Outline: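 System: HEp-2 human cell line, virus-infected | Doses: 25 µM single dose, 0.5% DMSO | Times: 6-day incubation at 37 °C after infection | Signal: ATP-based luminescence with CellTiter-Glo reagent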

[1] = measured here: added 1 h before infection
[2] = measured here: added 1 h post infection
[3] = measured here: added 7 h post infection
[4] = measured here: added 21 h post infection
[5] = measured here: added 24 h post infection

SMILES: Cc1ccc(C)c(NC(=O)[C@@H]2CCCN2S(=O)(=O)c2cccc3cccnc23)c1
- viability (protection from CPE): 91.4%
- viability [1]: 91.6%
- viability [2]: 61.7%
- viability [3]: 49.6%
- viability [4]: 35.1%
- viability [5]: 27.7%

SMILES: Cc1ccc(NC(=O)[C@@H]2CCCN2S(=O)(=O)c2cccc3cccnc23)c(C)c1
- viability (protection from CPE): 77.1%
- viability [1]: 87.5%
- viability [2]: 56%
- viability [3]: 51.8%
- viability [4]: 29%
- viability [5]: 23.1%

SMILES: COc1ccc(C)c(NC(=O)[C@@H]2CCCN2S(=O)(=O)c2cccc3cccnc23)c1
- viability (protection from CPE): 81.8%
- viability [1]: 90.4%
- viability [2]: 63.3%
- viability [3]: 52.1%
- viability [4]: 34.3%
- viability [5]: 24.8%
